From ChEMBL document CHEMBL4190216, “Asymmetric 1,5-diarylpenta-1,4-dien-3-ones: Antiproliferative activity in prostate epithelial cell models and pharmacokinetic studies” (Eur J Med Chem, 2017)

Key:
PC-3 [1] = assay: Antiproliferative activity against human PC3 cells assessed as decrease in cell viability after 3 days by WST assay; assay type: functional, cell-based; conditions: PC-3, 72 h
Summary of the method: (§1)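 Cells were seeded at 3,200 per well. PC-3 and LNCaP were grown in RPMI-1640 and DU-145 in EMEM, each with 10% FBS and 1% penicillin/streptomycin, at 37 °C and 5% CO2. Cells were exposed for 3 days to at least five concentrations, with DMSO as vehicle control. WST-1 reagent was then added for 3 h at 37 °C and absorbance read at 430 nm. IC50 came from linear inhibition, averaged over triplicates.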

DU-145 = assay: Antiproliferative activity against human DU145 cells assessed as decrease in cell viability after 3 days by WST assay; assay type: functional, cell-based; conditions: DU-145, 72 h; summary of the method: as §1
PWR-1E = assay: Potency index, ratio of curcumin IC50 to test compound IC50 for human PWR-1E cells expressing androgen receptor and PSA; assay type: functional
[2] = Antiproliferative activity against human LNCaP95 cells expressing androgen receptor splice variants assessed as decrease in cell viability after 5 days by trypan blue exclusion assay; assay type: functional, cell-based; conditions: LNCaP-95, 120 h
VCaP = assay: Antiproliferative activity against human VCaP cells expressing androgen receptor splice variants assessed as decrease in cell viability after 5 days by trypan blue exclusion assay; assay type: functional, cell-based; conditions: 120 h
CWR22R = assay: Antiproliferative activity against human 22Rv1 cells expressing androgen receptor splice variants assessed as decrease in cell viability after 5 days by trypan blue exclusion assay; assay type: functional, cell-based; conditions: 22Rv1, 120 h
[3] = Plasma concentration in Sprague-Dawley rat at 10 mg/kg administered via oral gavage measured at 1 hr by HPLC-MS/MS analysis; assay type: ADME, organism-based
[4] = Plasma concentration in Sprague-Dawley rat at 10 mg/kg administered via oral gavage measured at 6 hrs by HPLC-MS/MS analysis; assay type: ADME, organism-based
[5] = Tmax in Sprague-Dawley rat at 10 mg/kg administered via oral gavage by HPLC-MS/MS analysis; assay type: ADME, organism-based; conditions: in vivo
[6] = Cmax in Sprague-Dawley rat at 10 mg/kg administered via oral gavage by HPLC-MS/MS analysis; assay type: ADME, organism-based; parameters: dose 10 mg/kg, route oral; conditions: in vivo
[7] = AUC in Sprague-Dawley rat at 10 mg/kg administered via oral gavage by HPLC-MS/MS analysis; assay type: ADME, organism-based; conditions: in vivo
Rattus norvegicus = assay: Acute toxicity in Sprague-Dawley rat at 10 mg/kg administered via oral gavage; assay type: organism-based; conditions: in vivo
Summary of the method: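 Male Sprague-Dawley rats (250–300 g, n = 4) each received a single 10 mg/kg oral gavage dose. The vehicle was 5% DMSO, 40% polyethylene glycol 400 and 55% saline. Blood was drawn from the lateral tail vein at 1, 3, 6 and 24 h for plasma drug levels. Toxicity was scored as observed deaths after dosing.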

[8] = Drug metabolism in human liver microsomes assessed as (1E,4E)-1-(1-sec-butyl-4-hydroxy-1H-imidazol-2-yl)-5-(2-methyl-4-(trifluoromethyl)thiazol-5-yl)penta-1,4-dien-3-one formation at 10 mM after 60 mins by UHPLC analysis; assay type: ADME, microsome
Summary of the method: (§2)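 Pooled human liver microsomes in potassium phosphate buffer (pH 7.4) with NADPH solutions A and B were preincubated for 5 min at 37 °C. Compound was then added from a 10 mM stock (3 μL into 300 μL total) and incubated 60 min at 37 °C. Reactions were quenched with an equal volume of methanol and centrifuged (10,000 × g, 4 min, 4 °C). Supernatant went to UHPLC–high-resolution MS for metabolite identification.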

[9] = Drug metabolism in human liver microsomes assessed as (1Z,4E)-5-(1-sec-butyl-1H-imidazol-2-yl)-1-hydroxy-1-(2-methyl-4-(trifluoromethyl)thiazol-5-yl)penta-1,4-dien-3-one formation at 10 mM after 60 mins by UHPLC analysis; assay type: ADME, microsome; summary of the method: as §2
PC-3 [10] = assay: Cell cycle arrest in human PC3 cells assessed as accumulation at G0/G1 phase at 5 uM after 24 hrs by propidium iodide staining-based flow cytometric method (reference value: 59 to 62%); assay type: functional
PC-3 [11] = assay: Cell cycle arrest in human PC3 cells assessed as accumulation at G2 phase at 5 uM after 16 hrs by propidium iodide staining-based flow cytometric method (reference value: 25 to 28%); assay type: functional
PC-3 [12] = assay: Cell cycle arrest in human PC3 cells assessed as accumulation at G2 phase at 5 uM after 24 hrs by propidium iodide staining-based flow cytometric method (reference value: 24%); assay type: functional
PC-3 [13] = assay: Induction of apoptosis in human PC3 cells assessed as viable cells at 10 uM after 16 hrs by F2N12S/CYTOX AADvanced double staining-based flow cytometric method (reference value: 95%); assay type: functional; conditions: PC-3, 16 h, read-out: Activity
PC-3 [14] = assay: Induction of apoptosis in human PC3 cells assessed as late apoptotic/necrotic cells at 10 uM after 16 hrs by F2N12S/CYTOX AADvanced double staining-based flow cytometric method (reference value: 3%); assay type: functional
PC-3 [15] = assay: Induction of apoptosis in human PC3 cells assessed as viable cells at 15 uM after 16 hrs by F2N12S/CYTOX AADvanced double staining-based flow cytometric method (reference value: 95%); assay type: functional; conditions: PC-3, 16 h, read-out: Activity
PC-3 [16] = assay: Induction of apoptosis in human PC3 cells assessed as viable cells at 5 uM after 16 hrs by F2N12S/CYTOX AADvanced double staining-based flow cytometric method (reference value: 95%); assay type: functional; conditions: PC-3, 16 h, read-out: Activity
PC-3 [17] = assay: Induction of apoptosis in human PC3 cells assessed as viable cells at 20 uM after 16 hrs by F2N12S/CYTOX AADvanced double staining-based flow cytometric method (reference value: 95%); assay type: functional; conditions: PC-3, 16 h, read-out: Activity
PC-3 [18] = assay: Induction of apoptosis in human PC3 cells assessed as early apoptotic cells at 20 uM after 16 hrs by F2N12S/CYTOX AADvanced double staining-based flow cytometric method (reference value: 2%); assay type: functional
PC-3 [19] = assay: Induction of apoptosis in human PC3 cells assessed as early apoptotic cells at 30 uM after 16 hrs by F2N12S/CYTOX AADvanced double staining-based flow cytometric method (reference value: 2%); assay type: functional
PC-3 [20] = assay: Induction of apoptosis in human PC3 cells assessed as late apoptotic/necrotic cells at 30 uM after 16 hrs by F2N12S/CYTOX AADvanced double staining-based flow cytometric method (reference value: 3%); assay type: functional
PC-3 [21] = assay: Induction of apoptosis in human PC3 cells assessed as viable cells at 40 uM after 16 hrs by F2N12S/CYTOX AADvanced double staining-based flow cytometric method (reference value: 95%); assay type: functional; conditions: PC-3, 16 h, read-out: Activity
PC-3 [22] = assay: Induction of apoptosis in human PC3 cells assessed as early apoptotic cells at 40 uM after 16 hrs by F2N12S/CYTOX AADvanced double staining-based flow cytometric method (reference value: 2%); assay type: functional
PC-3 [23] = assay: Induction of apoptosis in human PC3 cells assessed as late apoptotic/necrotic cells at 40 uM after 16 hrs by F2N12S/CYTOX AADvanced double staining-based flow cytometric method (reference value: 3%); assay type: functional
[24] = Retention time of the compound; assay type: physicochemical

In the case of `CCC(C)n1ccnc1/C=C/C(=O)/C=C/c1sc(C)nc1C(F)(F)F` (centres undefined), the IC50 (PC-3 [1]) is reported as 0.23 µM, the IC50 (DU-145) is reported as 0.35 µM and the “Ratio IC50” value (PWR-1E) is reported as 81. For the same compound, the IC50 [2] was 0.37 µM, the IC50 (VCaP) was 0.35 µM and the IC50 (CWR22R) was 0.85 µM. The concentration at 1 h [3] was 0.361 µg/mL, the concentration at 6 h [4] was 1.94 µg/mL and the Tmax [5] was 6 h. For the same compound, the Cmax [6] was 5.27 µM, the AUC [7] was 24.7 µg·h/mL and the Activity (Rattus norvegicus) was “Non-Toxic”. The Drug metabolism [8] was “Metabolite_Detected”, the Drug metabolism [9] was “Metabolite_Detected” and the Activity (PC-3 [10]) was 66%. For the same compound, the Activity (PC-3 [11]) was 18%, the Activity (PC-3 [12]) was 21% and the viability at 10 µM (PC-3 [13]) was 49%. For the same compound, the Activity (PC-3 [14]) was 37%, the viability at 15 µM (PC-3 [15]) was 54% and the viability at 5 µM (PC-3 [16]) was 50%. The viability at 20 µM (PC-3 [17]) was 51%, the Activity (PC-3 [18]) was 26% and the Activity (PC-3 [19]) was 20%. It also gave an Activity (PC-3 [20]) of 46%, a viability at 40 µM (PC-3 [21]) of 22% and an Activity (PC-3 [22]) of 25%. The Activity (PC-3 [23]) was 53% and the Retention_time [24] was 4.35 min.
